Screening results: PubChem, several laboratories
KCNK9 inh: KCNK9 potassium channel inhibitors, primary screen, HEK293 cells, thallium flux; B-score at 10 µM; FluxOR thallium flux fluorescence; hits give low values; 310,000 tested, 1.2% active;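 active = ratio B-score over 3 SD below the library mean, with starting fluorescence within 5 SD of its mean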;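 note: negative B-score means less thallium flux so channel inhibition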
Target sequence (Q9NPC2 whole entry, looked up): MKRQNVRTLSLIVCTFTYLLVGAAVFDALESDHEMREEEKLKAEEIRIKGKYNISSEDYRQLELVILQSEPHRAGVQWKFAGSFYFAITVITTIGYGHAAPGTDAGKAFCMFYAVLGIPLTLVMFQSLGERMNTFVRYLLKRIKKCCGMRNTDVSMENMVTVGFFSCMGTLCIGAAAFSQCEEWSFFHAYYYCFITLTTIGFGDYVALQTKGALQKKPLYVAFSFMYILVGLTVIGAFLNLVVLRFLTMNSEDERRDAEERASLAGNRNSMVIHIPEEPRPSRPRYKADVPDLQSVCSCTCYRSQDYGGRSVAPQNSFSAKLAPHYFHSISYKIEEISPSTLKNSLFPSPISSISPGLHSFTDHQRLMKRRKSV
KCNQ1 act: potentiators or activators of KCNQ1 channel, primary screen, cell-based, thallium flux, high-throughput. CHO-K1 KCNQ1, thallium flux FluxOR fluorescence; hits give high values. AID 2648, 2010. Potassium voltage-gated channel subfamily KQT member 1 (Homo sapiens), P51787. 310,000 tested, 0.35% active. B-score at 10 µM;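 active = fluorescence ratio B-score, a plate-corrected score, at least three library SD, with initial intensity B-score within 5 SD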
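Test system: CHO-K1 cells stably expressing KCNQ1 / Medium: assay buffer / Also added: depolarizing K+/Tl+ stimulus, K2SO4 and Tl2SO4 each 12.5 mM in 5x stock / Incubation: 90 min dye loading and 20 min compound exposure, both at room temperature / Signal: thallium influx via FluxOR fluorescence, kinetic imaging / Evaluation: B score of baseline-normalized fluorescence ratio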
hERG rescue: hERG rescue from dofetilide block, primary screen, cell-based, CHO-hERG, FluxOR thallium flux, dofetilide IC70 | activation (rescue from dofetilide block), less the hit threshold, % at 10 µM | dofetilide IC70 present | Voltage-gated inwardly rectifying potassium channel KCNH2 (Homo sapiens), Q12809 | 310,000 tested, 0.51% active | AID 1511, 2009;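 active = activation above the mean of controls blocked by dofetilide plus 5 SD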;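 note: thallium influx through hERG after potassium depolarization seen as dye fluorescence rise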
KCC2 mod: KCC2 cotransporter modulators, thallium flux, primary screen, cell-based, HEK293 KCC2, FluoZin-2 fluorescence, MLSMR; Solute carrier family 12 member 5 (Homo sapiens), Q9H2X9; KCC2 cells, thallium flux FluoZin-2 fluorescence; B-score of Tl+ flux slope (higher = more flux/activation; lower = inhibition) at 10 µM; 190,000 tested, 2.2% active; AID 1456, 2008;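 active = thallium flux slope and its plate-corrected score both differing from the plate sample mean at a set confidence after two filtering rounds, in either direction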;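 note: slope of fluorescence scaled to starting intensity during 10 to 20 s after thallium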
KCNQ1 inh: inhibitors of human KCNQ1 channel, primary screen, cell-based, thallium flux, high-throughput | Potassium voltage-gated channel subfamily KQT member 1 (Homo sapiens), P51787 | CHO-K1 KCNQ1, FluxOR thallium flux fluorescence; hits give high values | B-score at 10 µM | 310,000 tested, 1.3% active;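 active = compounds whose thallium flux B-score, printed positive for inhibition, exceeds three library SD while starting fluorescence stays within three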;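 note: channel opened by potassium depolarization with thallium stimulus after 20 min compound exposure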
KCNK3 block: human KCNK3 channel inhibitors, primary screen, CHO cells, FluxOR thallium flux, B-score; Potassium channel subfamily K member 3 (Homo sapiens), O14649; FluxOR fluorescence; hits give low values; B-score at 10 µM; 340,000 tested, 0.84% active;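 active = B-score under library mean minus 4 SD, starting fluorescence ratio at most library mean plus 5 SD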;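 note: more negative B-score means stronger inhibition of thallium flux through KCNK3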
* = called active by the depositor; i = inactive; x = no result given; ! = not active in a repeat. Shown are actives, neighbours in structure and some others; about 4.1% of the full set was active somewhere.

SMILES | KCNK9 inh | KCNQ1 act | hERG rescue | KCC2 mod | KCNQ1 inh | KCNK3 block
CN(Cc1ccccc1)C1=CC(=[N+]2CCCC2)CC(C)(C)C1 | i | i | -23 | 0.16 | 10* | i
Cc1ccc(NC(=O)CCNC(=O)c2ccc(Br)cc2)cc1S(=O)(=O)N1CCCCCC1 | i | i | -14 | x | i | i
C=C(C)COc1ccc(-c2nc(N)ncc2Oc2ccccc2OC)c(O)c1 | x | x | x | -0.6 | x | -9.2*
NC(=Nc1nc(-c2ccccn2)cc2ccccc12)c1ccccn1 | x | x | x | x | x | i
CCCCS(=O)(=O)/C=C\C=C/S(=O)(=O)CCCC | i | 14* | -12 | -1.6 | i | i
CC(=O)NC1C(Oc2ccc3c(C)cc(=O)oc3c2)OC(COC(C)=O)C(OC(C)=O)C1OC(C)=O (centres undefined) | i | i | -3 | 1.4 | i | i
CC12CC3CC(C)(C1)CC(C(=O)NC(=S)N1CCOCC1)(C3)C2 | i | i | -1 | 5* | i | i
Cc1nnc(C)n1/N=C/c1cc(Br)cc(Br)c1O | i | 15* | 12* | x | i | i
COc1ccccc1/C=C(/C(=O)OCC(=O)NCc1ccccc1)c1ccccc1 | -8* | i | -12 | -0.86 | 7* | i
CCOC(=O)C1=C(c2ccccc2)NC(=O)NC1c1ccc(O)c(Cl)c1 (centres undefined) | i | i | 13* | x | i | i
CCN(CC)CCN(C(=O)c1cc2ccccc2cc1OC)c1nc2ccc(OC)cc2s1 | i | i | -22 | x | 9* | i
O=C(N/N=C\c1cc(Br)c(Br)o1)c1cncc(Br)c1 | i | i | -1 | 16* | i | i
O=C(c1ccco1)N1N=C(c2cccs2)CC1c1ccc(F)cc1 (centres undefined) | -7* | i | -16 | -0.44 | i | i
CCCCn1c(N)nc2ccccc21 | i | i | 7.5* | x | i | i
Cc1nc(N2CCN(c3ccccn3)CC2)c2c(C)c(C(=O)Nc3c(C)cc(Br)cc3C)sc2n1 | i | i | -22 | x | i | i
CCc1nn(CC(=O)N2CCN(c3ccc(F)cc3)CC2)c(=O)c2cc3occc3n12 | i | i | -3 | x | i | i
CN(CC(=O)Nc1ccc(Cl)c(C(F)(F)F)c1)C(=O)c1cn2ccccc2n1 | i | i | -6 | x | i | i
CCN(c1ccccc1)c1nc2nonc2nc1NCCO | i | i | -5 | -0.93 | i | i
Cc1nc(SCC(=O)NC(=O)NCc2ccco2)nc(C)c1C | i | i | 6.7* | 0.1 | i | i
COc1ccc2c(c1)-c1nc(/N=C/c3c(O)ccc4ccccc34)sc1CC2 | i | i | -10 | -0.017 | 11* | i
COc1ccccc1NS(=O)(=O)c1cc(C(=O)NC2CC(C)(C)NC(C)(C)C2)ccc1Cl | x | x | x | x | x | i
COc1ccc(C(C(=O)NC2CCCCC2)N(C(=O)c2snc(C(N)=O)c2N)c2ccc(OC)cc2OC)cc1 (centres undefined) | i | i | -8 | x | i | i
O=C(NC1CCCCC1)C(c1cccs1)N(C(=O)Cc1c[nH]c2ccccc12)c1ccc(F)cc1 (centres undefined) | i | i | -9 | -0.21 | i | i
O=C(N=Nc1c(O)n(Cc2ccccc2)c2ccccc12)c1ccncc1 | i | i | -7 | -1.3 | i | i
Cc1cccc(CCNC(=O)C2CCCN(c3cnccn3)C2)c1 (centres undefined) | i | i | -8 | x | i | i
SMILES | KCNK9 inh | KCNQ1 act | hERG rescue | KCC2 mod | KCNQ1 inh | KCNK3 block
CN(CCCN1CCCCC1)C(=O)c1cc(COc2ccc(F)cc2F)on1 | i | i | -10 | x | i | i
CC(C)CCN(C(=O)CCCSc1nc2ccccc2[nH]1)c1c(N)n(Cc2ccccc2)c(=O)[nH]c1=O | i | i | -11 | x | i | i
Cc1sc(NC(=O)c2ccco2)c(C(c2ccc(F)cc2)N2CCN(C)CC2)c1C (centres undefined) | i | i | -27 | 0.27 | 7* | i
O=C(Nc1nc(-c2ccc(S(=O)(=O)N3CCCC3)cc2)cs1)c1cccs1 | x | x | x | 1.1 | x | -11*
CC(C)CNC(=S)NC(=O)c1ccc(F)cc1 | i | i | -1 | 18* | i | i
O=C(CNC(=O)c1cccs1)Nc1cccc(S(=O)(=O)N2CCOCC2)c1 | x | x | x | x | x | i
Cc1ccc(C)c(OCCCCn2cnc3ccccc3c2=O)c1 | i | i | -9 | -0.44 | i | i
O=C(Nc1ccccc1C(=O)NC(Cc1ccccc1)C(=O)NC1CCCCCC1)c1ccccc1 (centres undefined) | i | i | -6 | 1.1 | 6* | i
COc1cccc2c1O/C(=N\O)C(C(=O)Nc1ccc(C)cc1)C2 (centres undefined) | i | i | -1 | x | i | i
COc1cc(OC)cc(-c2nnc(Nc3nc4c(F)cccc4s3)o2)c1 | i | 22* | 5.9* | 9.1* | i | i
CC(C)(C)C(=O)Nc1sc(-c2ccccc2)cc1C(=O)O | i | i | -9 | -0.55 | i | i
COc1cccc(N=Nc2ccc3cccnc3c2O)c1 | i | 9* | -8 | x | i | i
COc1cc(/C=C(/C#N)C(=O)Nc2ccccc2)c(Br)cc1OCc1ccc(C(=O)O)cc1 | i | i | -33 | -1.3 | i | i
Cc1ccc2oc(C(=O)N3CCN(CCO)CC3)c(C)c2c1 | i | 9* | 8.5* | x | i | i
S=C(N/N=C/c1ccccc1)N1CCOCC1 | i | i | -1 | 16* | i | i
O=C(NN1C(=O)CSC1=S)C(=O)NN1C(=O)CSC1=S | i | i | 5.2* | -0.74 | i | i
O=C(NC1CCCCC1)C(Cc1ccccc1)NS(=O)(=O)c1cccs1 (centres undefined) | i | i | 7.9* | x | i | i
COc1ccc(CN(C(=O)Cc2cccs2)C(C(=O)NC2CCCC2)c2ccncc2)cc1 (centres undefined) | i | i | -1 | 0.34 | i | i
CCCCCn1c(C(Cc2ccccc2)NC(C)=O)nc2ccccc21 (centres undefined) | i | i | -11 | -0.36 | i | i
